JNK3 inh: JNK3 (human) kinase inhibition | inhibition, % at 8 µM | purified JNK3 kinase activity, HTS | 60,000 tested, 0.61% active | AID 746; in the data active = inhibition above about 17%
SF1 activator: SF-1 (human) activation | Q13285 | CHO-K1 Gal4-SF-1 LBD luciferase reporter; % increase over DMSO SF-1-specific signal | activation, % at 10 µM | 65,000 tested, 1.9% active | AID 522;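 active = activation above the mean activation of all tested compounds plus 3 SD, cut at about 50% in these data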
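Test system: CHO-K1 cells with Gal4–hSF-1 LBD chimera plus Gal4-driven luciferase; Input: 4,000 cells/well; Compound: 10 µM only; Times: 20 h compound treatment, 37 °C; Measured by: steady-glow luciferase luminescence, read after 15 min reagent incubation; Measure: percent activation versus DMSO; Control set: DMSO and mock-transfected background; Replicates: one test per compound.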
ROCK2 inh: blocks human Rho kinase 2 activity; O75116; 60,000 tested, 0.35% active; inhibition, % at 6 µM; purified ROCK2, Kinase-Glo ATP depletion luminescence; AID 604;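 active = inhibition above the screen-wide mean inhibition plus 3 SD, cut at about 18% in these data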
mHtt clearance: compounds clearing mutant huntingtin protein | AID 853 | inhibition, % at 1.5 µM | HeLa Exon1htt(103Q)mCFP, aggregate imaging; zero = plate's median compound well | 47,000 tested, 0.42% active;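 active = inhibition of aggregate fluorescence above about 70%, also judged a hit by eye on the cell image, limit read from the data, passing the limit was not always enough; inconclusive = no rule stated for this call; inactive = not judged a hit on image review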;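 also: cells exposed to compound for three days before fixation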
RORA act: activators of human nuclear receptor RORA | P35398 | CHO-K1 Gal4-RORA LBD luciferase reporter, luminescence; percent increase over mock-subtracted basal signal | 65,000 tested, 1.5% active | AID 560 | activation, % at 10 µM;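 active = activation above the mean of all tested compounds plus 3 SD, cut at about 49% in these data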
Target sequence (P35398 whole entry, looked up, the tested form may be a part): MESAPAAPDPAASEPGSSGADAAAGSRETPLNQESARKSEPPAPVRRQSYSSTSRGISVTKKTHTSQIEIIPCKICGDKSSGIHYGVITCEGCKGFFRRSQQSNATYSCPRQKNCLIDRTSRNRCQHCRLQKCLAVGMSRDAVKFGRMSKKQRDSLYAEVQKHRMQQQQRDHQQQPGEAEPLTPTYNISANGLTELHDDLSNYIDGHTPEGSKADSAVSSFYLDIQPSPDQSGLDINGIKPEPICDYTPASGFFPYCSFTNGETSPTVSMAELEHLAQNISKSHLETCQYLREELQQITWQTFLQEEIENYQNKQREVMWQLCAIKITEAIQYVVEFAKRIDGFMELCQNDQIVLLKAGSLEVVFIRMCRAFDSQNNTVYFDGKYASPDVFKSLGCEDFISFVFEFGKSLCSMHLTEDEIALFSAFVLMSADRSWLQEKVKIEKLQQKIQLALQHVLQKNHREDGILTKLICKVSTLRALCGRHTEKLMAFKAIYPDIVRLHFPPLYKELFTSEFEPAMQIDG
PKA kinase inh: PKA (human) kinase inhibition | 65,000 tested, 0.1% active | PKA Kemptide phosphorylation, Kinase-Glo ATP luminescence | P17612 | AID 524 | inhibition, % at 6 µM;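 active = inhibition above the screen-wide mean inhibition plus 3 SD, cut at about 21% in these data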
Hits are given with their value; – = inactive; ? = inconclusive; · = no result given. Sampled rows, rich in hits. Any-hit rate of the full collection: about 2.9%.

SMILES	JNK3 inh	SF1 activator	ROCK2 inh	mHtt clearance	RORA act	PKA kinase inh
O=C(Nc1ccc2nc(-c3ccc(Br)o3)[nH]c2c1)c1ccco1	–	–	–	–	55	–
Cc1ccc(-n2ncc3c(NCc4ccccn4)ncnc32)c(C)c1	–	–	–	·	–	–
Cc1nc2ccc(NC(=O)c3ccc(F)c(S(=O)(=O)N4CCOCC4)c3)cc2s1	·	·	·	–	·	·
CCC(C)(C)n1nnnc1CN1CCN(C(c2ccccc2)c2ccccc2)CC1	·	·	·	–	·	·
NC(=O)c1c(NC(=O)Cc2cccs2)sc2c1CCC2	31	51	–	·	–	–
CCOC(=O)C(CC)n1cnc2c(cnn2-c2ccc(Cl)cc2)c1=O (stereo unspecified)	–	–	–	·	–	–
Cc1nc2cccc(C(=O)NCc3ccccc3)c2o1	23	–	–	–	–	–
COC(=O)c1c(NC(=O)c2ccoc2C)sc2c1CCC2	–	–	–	–	–	–
COc1ccc2nc(N3CCCCC3)c(C#N)cc2c1	–	50	–	·	–	–
O=C(CCN1CCN(Cc2ccccc2)CC1)Nc1cccc(Cl)c1	–	–	–	–	–	–
CC(C)CC(=O)Nc1ccc(-c2cn3ccsc3n2)cc1	–	52	–	–	52	–
O=C(NCCn1ccc2ccccc21)c1ccc2c(c1)OCO2	–	72	–	·	76	–
CCOC(=O)N1CCN(c2ccc(C(=O)c3ccccc3)cc2F)CC1	–	–	–	–	58	–
C=CCn1c(SCc2ccccc2C#N)nnc1-c1ccccc1O	–	–	–	–	–	–
COc1ccc(-n2c(O)c(Cc3ccccc3)c(=O)n3nc(-c4ccccc4)c(=O)cc23)cc1	·	·	·	–	·	·
CC1CN(C(=O)c2cccs2)CCN1C(=O)c1cccs1 (stereo unspecified)	–	–	–	·	–	–
Cc1ccc(-n2ncc3c(NCc4ccccc4)ncnc32)cc1	–	62	–	·	61	–
Cc1ccc(NC(=O)c2ccccc2N(C)S(C)(=O)=O)cc1C	·	·	·	–	·	·
COc1ccc(-c2nnc(SCC(=O)N3CCOCC3)o2)cc1OC	–	–	–	·	–	–
O=C(Nc1cccc(-c2nc3cc(Cl)ccc3o2)c1)C1CCCO1 (stereo unspecified)	–	81	–	–	–	–
O=C(N1CCN(c2ccccn2)CC1)N1c2ccccc2Sc2ccccc21	–	–	–	?	–	–
COc1ccc(-c2cc(C(=O)N3CCN(c4ccccn4)CC3)c3ccccc3n2)cc1	·	90	·	–	74	–
O=C(CSc1nc2ccccc2s1)Nn1cnnc1	–	–	–	·	–	–
CCOc1ccc(-c2nnc(-c3cccs3)o2)cc1OCC	–	–	–	–	53	–
Cc1ccc2c(c1)N(CCC(=O)NCCCOC(C)C)C(=O)C(C)O2 (stereo unspecified)	–	–	–	–	–	–
SMILES	JNK3 inh	SF1 activator	ROCK2 inh	mHtt clearance	RORA act	PKA kinase inh
O=c1nc(C(F)(F)F)nc2ccccn12	–	–	–	–	–	–
Cc1csc(NC(=O)c2cnc3ccccn3c2=O)n1	–	61	–	·	–	–
CCc1nnc2c3cnn(-c4ccccc4)c3ncn12	–	–	–	–	83	–
Nc1nnc(Cc2ccc(Cl)c(Cl)c2)s1	–	–	–	–	–	–
Cc1nn(-c2nc3ccccc3s2)c(N)c1-c1ccccc1	–	60	–	·	–	–
O=C(CCCOc1ccccc1)N1CCN(c2ccccn2)CC1	–	–	–	–	56	–
COc1ccc(/C=C2/SC(=O)N(NS(=O)(=O)c3ccccc3)C2=S)cc1OC	·	·	·	–	·	·
CCOC(=O)c1c(NC(=O)CSc2nc3cccnc3n2C)sc(C(C)=O)c1C	–	–	–	·	–	–
Cc1ccc(N2C(=O)c3ccc(N)cc3C2=O)cc1C	–	64	–	·	107	–
Cc1cc(=O)[nH]c(=S)n1-c1ccccc1	–	–	–	·	–	–
C=CCNC(=O)C1CCN(c2nc(C)cc(-c3ccccc3)n2)CC1	–	102	–	·	–	–
Brc1ccc2[nH]ncc2c1	–	–	30	–	–	–
COc1nc(C)ccc1-c1noc(-c2ccncc2)n1	–	64	–	–	–	–
O=C(Nc1sc2c(c1C(=O)O)CCCCC2)c1ccco1	–	57	–	–	62	–
Cc1cccc2[nH]c(-c3ccc(NC(=O)c4ccco4)cc3)nc12	–	74	–	–	–	–
N#Cc1c(/N=C/c2ccco2)sc2c1CCCCC2	–	82	25	·	–	–
CCOc1ccc(-c2cc(C(=O)N3CCN(c4ccccn4)CC3)c3ccccc3n2)cc1	–	91	–	–	76	–
COCCOC(=O)C1=C(C)NC2=C(C(=O)CC(C)(C)C2)C1c1cc2c(cc1Br)OCO2 (stereo unspecified)	–	–	–	·	–	–
CN(C)c1cc(-c2ccccc2)nc(N)n1	–	–	–	·	–	–
Cc1occc1C(=O)Nc1ccc2ccccc2c1	–	–	–	–	120	–
Cc1nc(N)sc1-c1csc(Nc2ccccn2)n1	–	–	–	–	57	–
Fc1cccc(Cl)c1Cn1nnc(-c2ccc3c(c2)OCO3)n1	–	70	–	·	56	–
CCOc1ccc(-c2nc(-c3ccncc3)no2)cc1OCC	–	–	–	–	–	–
CCOC(=O)Cc1csc(NC(=O)c2cccs2)n1	–	–	–	·	–	–
Cn1c(CSc2ccccc2)c(C#N)c2ccccc21	–	–	–	–	61	–
SMILES	JNK3 inh	SF1 activator	ROCK2 inh	mHtt clearance	RORA act	PKA kinase inh
CCOc1ccc(OCC)c(NC(=O)C2CCCN2S(=O)(=O)c2cccc3cccnc23)c1 (stereo unspecified)	–	58	–	·	–	–
CCCCC1CC1C(=O)Nc1ccc(OC)c(OC)c1 (stereo unspecified)	–	–	–	·	–	–
O=C(Nc1ccccc1)OCc1ccccn1	–	–	–	–	60	–
COc1ccc(-c2ccc(-c3noc(-c4ccco4)n3)c(OC)n2)cc1	–	–	–	·	–	–
O=C(Nc1ccc2nc(-c3ccc(Br)o3)[nH]c2c1)c1cccs1	–	–	–	–	62	–
Cc1ccccc1NS(=O)(=O)c1ccc(NC(=O)c2ccco2)cc1	–	–	–	–	–	–
O=C(O)CCc1nc(-c2ccc(Cl)cc2)no1	–	–	–	–	–	–
COc1cc(-c2nc(-c3ccc(C)nc3OC)no2)cc(OC)c1OC	–	–	–	·	–	–
Cc1ccc(SCc2nc(-c3ccncc3)no2)cc1	–	–	24	–	–	21
CCC1CCCCN1c1nc2c(c(=O)n(C)c(=O)n2C)n1CCSc1nc2ccccc2o1 (stereo unspecified)	–	–	–	·	–	–
CCCCSc1nnc(-c2c[nH]c3ccccc23)n1C	–	57	–	·	–	–
CC(=O)Nc1ccc(S(=O)(=O)NC(=O)C23CC4CC(CC(C4)C2)C3)cc1	–	–	–	–	–	–

High-throughput results (PubChem BioAssay)
